Assay results taken from PubChem BioAssay AID624299 (Broad Institute, 2012).
Where “and” joins values, the source holds several entries; their conditions need not be identical. Identical values can stand only once. Calls of active or inactive are those of the source.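 The calls were made as follows: active = compounds lowering the cell viability light signal with a fitted AC50 at most twice the top dose tested; inconclusive = flat fit with 30 to 70% inhibition, or poor fit; inactive = the rest.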

Key:
[1] = cytotoxicity in MALME3 melanoma cells – cell-based, CellTiter-Glo luminescence, dry powder samples, set 2, orthogonal assay for MITF inhibitor project, dose response (AID 624299); conditions: MALME3 melanoma viability, CellTiter-Glo ATP luminescence, 24 h; at 35 µM (top of the series)
How it was run: (§1)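 Measured by: CellTiter-Glo luminescence measuring cellular ATP | System: MALME3 melanoma cells | Doses: Multiple compound doses by pin transfer, day after seeding | Medium: Phenol-red-free IMDM with 10% FBS | Schedule: 37 °C compound incubation, 5 min RT before reading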

[2] = tested on: MALME3 melanoma viability, CellTiter-Glo ATP luminescence, 24 h; experiment: as above
How it was run: as §1

Row | Structure (SMILES) | activity change, negative = inhibition [1] | AC50 [2]
1 | COc1ccc(C2=C(NC(=O)c3ccc(OC)cc3-c3cccc(OC)c3)C(=O)c3ccccc3C2=O)cc1 | -8.34% (inactive) | –
2 | CCN1CCN(C2=C(N(C)C(C)=O)C(=O)c3ccccc3C2=O)CC1 | – | 2.5 µM
3 | CCN1CCN(C2=C(Nc3ccccc3)C(=O)c3ccccc3C2=O)CC1 | – | 12.4 µM
4 | O=C1C(NS(=O)(=O)c2ccccc2)=C(N2CCOCC2)C(=O)c2ccccc21 | – | 26.9 µM
5 | COc1ccc(C2=C(NC(=O)c3ccccc3Cl)C(=O)c3ccccc3C2=O)cc1 | – | 21.3 µM
6 | CC(=O)NC1=C(c2ccc(Cl)cc2)C(=O)c2ccccc2C1=O | – | 13.9 µM
7 | C[C@@H](NC1=C(Nc2ccccc2)C(=O)c2ccccc2C1=O)c1ccccc1 | – | > 70 µM (inactive)
8 | O=C(NC1=C(N2CCOCC2)C(=O)c2ccccc2C1=O)c1ccccc1 | – | 24.4 µM
9 | C=CCNC1=C(N(C)C(C)=O)C(=O)c2ccccc2C1=O | – | 0.7 µM
10 | CC(=O)NC1=C(c2cccc(Cl)c2)C(=O)c2ccccc2C1=O | – | 13.1 µM
11 | CN1CCN(C2=C(NS(=O)(=O)c3cccs3)C(=O)c3ccccc3C2=O)CC1 | – | 11.7 µM
12 | O=C1C(Nc2ccccc2)=C(N2CCCCC2)C(=O)c2ccccc21 | – | 5.84 µM
13 | O=C1C=C(Nc2ccccc2)C(=O)c2ccccc21 | – | 2.18 µM
14 | CC(=O)NC1=C(c2ccc3c(c2)oc2ccccc23)C(=O)c2ccccc2C1=O | – | 22 µM
15 | NC1=C(c2ccc(OC(F)(F)F)cc2)C(=O)c2ccccc2C1=O | – | > 70 µM (inactive)
16 | O=C(NC1=C(c2ccccc2)C(=O)c2ccccc2C1=O)c1ccco1 | – | 23.5 µM
17 | CC(=O)N(C)C1=C(N2CCN(C)CC2)C(=O)c2ccccc2C1=O | – | 1.96 µM
18 | CCN1CCN(C2=C(NS(=O)(=O)c3cccs3)C(=O)c3ccccc3C2=O)CC1 | – | 14.9 µM
19 | CCN1CCN(C2=C(NC(=O)c3ccc(Br)cc3)C(=O)c3ccccc3C2=O)CC1 | – | 1.79 µM
20 | C=CCNC1=C(Cl)C(=O)c2ccccc2C1=O | – | 9.65 µM and 12.4 µM
21 | O=C(NC1=C(N2CCCCC2)C(=O)c2ccccc2C1=O)c1ccccc1 | – | > 70 µM (inactive)
22 | COc1ccc(C2=C(N)C(=O)c3ccccc3C2=O)cc1 | – | > 70 µM (inactive)

Row | Structure (SMILES) | activity change, negative = inhibition [1] | AC50 [2]
23 | CCN(CC)CCCNC1=C(N(C)C(C)=O)C(=O)c2ccccc2C1=O | – | 3.12 µM
24 | COc1ccc(C2=C(NC(C)=O)C(=O)c3ccccc3C2=O)cc1 | – | 12 µM
25 | COc1cccc(C2=C(NC(=O)c3ccccc3)C(=O)c3ccccc3C2=O)c1 | – | 20.4 µM
26 | COc1ccc(C(=O)NC2=C(c3ccccc3)C(=O)c3ccccc3C2=O)cc1 | – | 28.3 µM
27 | CCN1CCN(C2=C(NC(=O)c3ccccc3)C(=O)c3ccccc3C2=O)CC1 | – | 3.93 µM
28 | COc1ccc(C2=C(NC(=O)c3ccc(Cl)cc3)C(=O)c3ccccc3C2=O)cc1 | – | 32 µM
29 | C=CCNC1=C(NCC=C)C(=O)c2ccccc2C1=O | 2.12% (inactive) | –
30 | CC(=O)NC1=C(c2ccccc2)C(=O)c2ccccc2C1=O | – | 18.6 µM
31 | C=CCNC1=C(NCCN(CC)CC)C(=O)c2ccccc2C1=O | – | 8.96 µM
32 | CN1CCN(C2=C(NS(=O)(=O)c3ccccc3)C(=O)c3ccccc3C2=O)CC1 | – | 7.3 µM
33 | C=C1C(=O)OC2C1CC/C(C)=C\CCC1(C)OC21 (configuration not stated) | – | 22.9 µM
34 | O=C(NC1=C(N2CCSCC2)C(=O)c2ccccc2C1=O)c1ccccc1 | – | 18.8 µM
35 | CN1CCN(C2=C(NC(=O)c3ccc(Br)cc3)C(=O)c3ccccc3C2=O)CC1 | – | 1.93 µM
36 | O=C1C(Nc2ccccc2)=C(N2CCOCC2)C(=O)c2ccccc21 | – | 15.6 µM and 24.9 µM
37 | C=CCNC1=C(N2CCCCC2)C(=O)c2ccccc2C1=O | – | 1.61 µM
38 | O=C1C(NS(=O)(=O)c2ccc(Br)cc2)=C(c2ccc(OC(F)(F)F)cc2)C(=O)c2ccccc21 | – | > 70 µM (inactive)
39 | C=CCNC1=C(N2CCN(CC)CC2)C(=O)c2ccccc2C1=O | – | 17.9 µM
40 | C=CCNC1=C(N2CCOCC2)C(=O)c2ccccc2C1=O | – | 5.76 µM
41 | Cc1ccc(C(=O)NC2=C(c3ccccc3)C(=O)c3ccccc3C2=O)o1 | – | 23.7 µM
42 | Cc1nc2ccccc2n1/N=C/c1ccc([N+](=O)[O-])s1 | – | 11.3 µM
43 | CCN1CCN(C2=C(NS(=O)(=O)c3ccc(Br)s3)C(=O)c3ccccc3C2=O)CC1 | – | 17.2 µM
44 | O=C1C(NS(=O)(=O)c2ccc(Br)cc2)=C(N2CCN(c3ccccc3)CC2)C(=O)c2ccccc21 | -51.2% (inactive) | –

Row | Structure (SMILES) | activity change, negative = inhibition [1] | AC50 [2]
45 | CC(=O)N(C)C1=C(N2CCOCC2)C(=O)c2ccccc2C1=O | – | 7.36 µM
46 | CN1CCN(C2=C(NS(=O)(=O)c3ccc(Br)cc3)C(=O)c3ccccc3C2=O)CC1 | – | > 70 µM (inactive)
47 | O=C(NC1=C(c2ccccc2)C(=O)c2ccccc2C1=O)c1ccccc1 | – | 32.2 µM
48 | O=C1C(NS(=O)(=O)c2ccc(Br)s2)=C(N2CCOCC2)C(=O)c2ccccc21 | – | 25.7 µM
49 | COc1ccc(C(=O)NC2=C(c3ccc(OC)cc3)C(=O)c3ccccc3C2=O)cc1 | – | 23.1 µM
50 | C=CCNC1=C(NCCCN(CC)CC)C(=O)c2ccccc2C1=O | – | 16.2 µM
51 | C=CCNC1=C(N2CCSCC2)C(=O)c2ccccc2C1=O | – | 5.96 µM
52 | COc1ccc(C(=O)NC2=C(c3ccc(OC(F)(F)F)cc3)C(=O)c3ccccc3C2=O)cc1 | – | > 70 µM (inactive)
53 | CN1CCN(C2=C(NS(=O)(=O)c3ccc(Br)s3)C(=O)c3ccccc3C2=O)CC1 | – | 12.5 µM
54 | O=C(CNc1cccc2ccccc12)N/N=C/c1ccc([N+](=O)[O-])o1 | – | 22.8 µM
55 | CCN(CC)CCCNC1=C(Nc2ccccc2)C(=O)c2ccccc2C1=O | – | 25.5 µM
56 | CN1CCN(C2=C(Nc3ccccc3)C(=O)c3ccccc3C2=O)CC1 | – | 16.4 µM
57 | O=C1C(Nc2ccccc2)=C(N2CCN(c3ccccc3)CC2)C(=O)c2ccccc21 | – | > 70 µM (inactive)
58 | CCN1c2ccccc2NC2N=C(OC)C(c3ccccc3)C21 (configuration not stated) | – | 6.63 µM
59 | C=CCNC1=C(Nc2ccccc2)C(=O)c2ccccc2C1=O | – | > 70 µM (inactive)
60 | CN1CCN(C2=C(NC(=O)c3ccccc3)C(=O)c3ccccc3C2=O)CC1 | – | 5.16 µM
61 | COc1ccc(C2=C(NC(=O)c3ccc4ccccc4c3)C(=O)c3ccccc3C2=O)cc1 | -7.26% (inactive) | –
62 | C=CCNC1=C(N2CCN(C)CC2)C(=O)c2ccccc2C1=O | – | 19.1 µM
63 | CC(=O)N(C)C1=C(N2CCCCC2)C(=O)c2ccccc2C1=O | – | 4.94 µM
64 | COc1ccc(C2=C(NC(=O)c3ccccc3OC)C(=O)c3ccccc3C2=O)cc1 | – | > 70 µM (inactive)
65 | O=C1C(NS(=O)(=O)c2cccs2)=C(N2CCOCC2)C(=O)c2ccccc21 | – | 21.7 µM
66 | O=C1C(NS(=O)(=O)c2ccc(Br)s2)=C(N2CCSCC2)C(=O)c2ccccc21 | – | 30.2 µM

Row | Structure (SMILES) | activity change, negative = inhibition [1] | AC50 [2]
67 | COC1=C(NS(=O)(=O)c2ccccc2)C(=O)c2ccccc2C1=O | – | 13.4 µM
68 | COc1ccc(S(=O)(=O)N(C(C)=O)c2ccc(OC(C)=O)c3ccccc23)cc1[N+](=O)[O-] | – | 19.6 µM
69 | COc1cccc(-c2cc(C(=O)NC3=C(Cl)C(=O)c4ccccc4C3=O)ccc2OC)c1 | – | 16.3 µM
70 | O=C(NC1=C(c2ccccc2)C(=O)c2ccccc2C1=O)c1ccc(Br)cc1 | – | > 70 µM (inactive)
71 | O=C(NC1=C(c2ccc(OC(F)(F)F)cc2)C(=O)c2ccccc2C1=O)c1ccc(Br)cc1 | 2.43% (inactive) | –
72 | O=C1C(NS(=O)(=O)c2ccc(Br)cc2)=C(N2CCOCC2)C(=O)c2ccccc21 | – | 23.4 µM
73 | O=C1C(NS(=O)(=O)c2ccc(Br)cc2)=C(N2CCCCC2)C(=O)c2ccccc21 | – | 31.5 µM
74 | O=C(NC1=C(N2CCN(c3ccccc3)CC2)C(=O)c2ccccc2C1=O)c1ccccc1 | -8.35% (inactive) | –
75 | O=C(NC1=C(c2ccc(OC(F)(F)F)cc2)C(=O)c2ccccc2C1=O)c1ccccc1F | – | > 70 µM (inactive)
76 | O=C1C(NCCCN2CCOCC2)=C(Nc2ccccc2)C(=O)c2ccccc21 | – | > 70 µM (inactive)
77 | CC1CCN(CC(CS(=O)(=O)c2ccc([N+](=O)[O-])cc2)N2CCC(C)CC2)CC1 (configuration not stated) | – | 23 µM
78 | COc1ccc(C2=C(NC(=O)c3cccc(OC)c3)C(=O)c3ccccc3C2=O)cc1 | – | 26.8 µM
79 | CCN1CCN(C2=C(NS(=O)(=O)c3ccc(Br)cc3)C(=O)c3ccccc3C2=O)CC1 | – | 20 µM
80 | NC1=C(NC(=O)c2ccccc2)C(=O)c2ccccc2C1=O | – | 16.1 µM
81 | O=C1C(Nc2ccccc2)=C(N2CCSCC2)C(=O)c2ccccc21 | – | > 70 µM (inactive)
82 | C=CCNC1=C(NC(=O)c2ccccc2)C(=O)c2ccccc2C1=O | – | > 70 µM (inactive)
83 | O=C(NC1=C(Cl)C(=O)c2ccccc2C1=O)c1ccccc1 | – | 5.7 µM
84 | O=C(NC1=C(N2CCSCC2)C(=O)c2ccccc2C1=O)c1ccc(Br)cc1 | – | 20.8 µM
85 | O=C(NC1=C(c2ccc(Oc3ccccc3)cc2)C(=O)c2ccccc2C1=O)c1ccccc1 | -15.3% (inactive) | –
86 | NC1=CC(=O)c2ccccc2C1=O | – | 7.89 µM
87 | O=C(NC1=C(N2CCOCC2)C(=O)c2ccccc2C1=O)c1ccc(Br)cc1 | – | 16.1 µM
